One may read the IC50 as the concentration needed to halve the response being measured.

The values that follow come from ChEMBL document CHEMBL1806409, “Design, synthesis and biological evaluation of novel 4-thiazolidinones containing indolin-2-one moiety as potential antitumor agent” (Eur J Med Chem, 2011).

The subject of one assay is HT-29. The assay can be described thus: Cytotoxicity against human HT-29 cells assessed as cell growth inhibition after 72 hrs by MTT assay. The assay is classed as functional, cell-based. The following applies: HT-29, 72 h. In a few lines: (§1)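 Cancer lines grown in MEM with 10% FBS. About 4 × 10³ cells/well were seeded in MEM and incubated 24 h at 37 °C, 5% CO₂. Compounds were then added at final concentrations and exposure ran 72 h. MTT was added for 4 h at 37 °C and formazan dissolved in DMSO. Absorbance was read at 492 nm against a 630 nm reference. IC50 is the average of three determinations.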
On the technique in general: Tetrazolium assays rely on reduction of a dye to a coloured formazan, in cell work by metabolically active cells.

The test system of another assay is MDA-MB-231. The experiment in a line: Cytotoxicity against human MDA-MB-231 cells assessed as cell growth inhibition after 72 hrs by MTT assay. Type of assay: functional, cell-based. The following applies: MDA-MB-231, 72 h. The essentials: as §1
Another assay has as its system NCI-H460. The experiment in a line: Cytotoxicity against human H460 cells assessed as cell growth inhibition after 72 hrs by MTT assay. The assay is classed as functional, cell-based. The following applies: NCI-H460, 72 h. In a few lines: as §1
Another assay has as its system WI-38. The experiment in a line: Cytotoxicity against human WI38 cells assessed as cell growth inhibition after 72 hrs by MTT assay. The assay is classed as cell-based. The following applies: WI-38, 72 h. In a few lines:
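WI-38 normal human fetal lung fibroblasts were seeded at about 4 × 10³ cells/well and held 24 h at 37 °C, 5% CO₂, then exposed to compounds for 72 h. MTT was given for 4 h at 37 °C and formazan dissolved in DMSO. A492 was read with a 630 nm reference, and IC50 was averaged from three runs.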

The subject of the next assay is SMMC-7721. The experiment in a line: Cytotoxicity against human SMMC7721 cells assessed as cell growth inhibition after 72 hrs by MTT assay. The following applies: SMMC-7721, 72 h. The assay is classed as functional, cell-based. The essentials: as §1

Regarding `CCN(CC)CCCn1c(=O)c(=Cc2cc(OC)c(OC)c(OC)c2)s/c1=C1\C(=O)Nc2ccc(Cl)cc21` (mixture of isomers), the IC50 with HT-29 is more than 200 µM; in the assay on MDA-MB-231, more than 200 µM; with NCI-H460, 2.99 µM.
As for `COc1ccc(OC)c(C=c2s/c(=C3\C(=O)Nc4cc(F)ccc43)n(CCN(C)C)c2=O)c1` (mixture of isomers), the IC50 with HT-29 is 4.45 µM; with MDA-MB-231, 14.5 µM; in the assay with NCI-H460, 7.15 µM.
In the case of `CCN(CC)CCCn1c(=O)c(=Cc2ccc3c(c2)OCO3)s/c1=C1\C(=O)Nc2ccccc21` (mixture of isomers), the IC50 in the assay on HT-29 came to 0.91 µM; with MDA-MB-231 it was 1.12 µM; with WI-38, 3.93 µM; in the assay with NCI-H460 it was 1.02 µM; in the assay on SMMC-7721 it was 3.41 µM.
As for `CN(C)CCn1c(=O)c(=Cc2ccc(O)cc2)s/c1=C1\C(=O)Nc2ccccc21` (mixture of isomers), the IC50 in the assay on HT-29 was found to be 1.39 µM; with MDA-MB-231, 4.28 µM; with NCI-H460 it was 0.98 µM.
As for `CCN(CC)CCCn1c(=O)c(=Cc2cc(OC)c(OC)c(OC)c2)s/c1=C1\C(=O)Nc2ccc(C)cc21` (mixture of isomers), the IC50 with HT-29 is more than 200 µM; with MDA-MB-231 it was more than 200 µM; with NCI-H460 it was 2.67 µM.
Turning to `CN(C)CCn1c(=O)c(=Cc2ccc3c(c2)OCO3)s/c1=C1\C(=O)Nc2ccccc21` (mixture of isomers), the IC50 came to 0.7 µM in the assay on HT-29; 3.23 µM with MDA-MB-231; 1.77 µM with WI-38; 0.82 µM in the assay on NCI-H460; 2.74 µM in the assay on SMMC-7721.
For `COc1ccc(C=c2s/c(=C3\C(=O)Nc4cc(F)ccc43)n(CCN(C)C)c2=O)cc1` (mixture of isomers), the results for the IC50 in the assay with HT-29, in the assay on MDA-MB-231 and in the assay on NCI-H460 were 2.3 µM, 2.09 µM and 2.2 µM, respectively.
As for `CCN(CC)CCCn1c(=O)c(=Cc2cc(OC)c(OC)c(OC)c2)s/c1=C1\C(=O)Nc2ccc(F)cc21` (mixture of isomers), the IC50 with HT-29 was more than 200 µM; in the assay on MDA-MB-231 it was more than 200 µM; in the assay on WI-38, 2.02 µM; in the assay with NCI-H460, 0.78 µM; in the assay with SMMC-7721, 2.21 µM.
On to `CN(C)CCn1c(=O)c(=Cc2ccc(O)cc2)s/c1=C1\C(=O)Nc2ccc(Br)cc21` (mixture of isomers), for which the IC50 was 1.92 µM in the assay with HT-29, 2.52 µM in the assay with MDA-MB-231 and 1.11 µM in the assay with NCI-H460.
For `Cc1ccc2c(c1)/C(=c1/sc(=Cc3ccc4c(c3)OCO4)c(=O)n1CCN(C)C)C(=O)N2`, in that order: 1.03 µM, 8.1 µM and 4.03 µM.
For `COc1ccc(OC)c(C=c2s/c(=C3\C(=O)Nc4ccccc43)n(CCN(C)C)c2=O)c1` (mixture of isomers), in that order: 96 µM, 21 µM and 63.7 µM.
On to `CCN(CC)CCNC(=O)c1c(C)[nH]c(/C=C2\C(=O)Nc3ccc(F)cc32)c1C` [SUNITINIB], for which the IC50 in the assay with HT-29 was determined as 1.3 µM; in the assay on MDA-MB-231 it was 3.7 µM; in the assay with WI-38, 8.56 µM; with NCI-H460, 2.7 µM; in the assay on SMMC-7721, 6.47 µM.
With `CCN(CC)CCCn1c(=O)c(=Cc2ccc(F)c(F)c2)s/c1=C1\C(=O)Nc2cc(F)ccc21` (mixture of isomers), the IC50 in the assay on HT-29 was found to be 0.028 µM; with MDA-MB-231, 2.9 µM; in the assay with WI-38 it was 4.45 µM; in the assay on NCI-H460, 1.12 µM; with SMMC-7721, 5.33 µM.
For `CCN(CC)CCCn1c(=O)c(=Cc2ccc3c(c2)OCO3)s/c1=C1\C(=O)Nc2ccc(C)cc21` (mixture of isomers), the IC50 in the assay with HT-29 came to 2.11 µM; in the assay on MDA-MB-231, 3.1 µM; in the assay on NCI-H460 it was 1.86 µM.
On the same counts, the results for `CN(C)CCn1c(=O)c(=Cc2ccc(F)c(F)c2)s/c1=C1\C(=O)Nc2ccc(F)cc21` (mixture of isomers) are 3.09 µM, 9.48 µM and 44.7 µM.
For `CCN(CC)CCCn1c(=O)c(=Cc2ccc(F)cc2F)s/c1=C1\C(=O)Nc2ccc(Cl)cc21` (mixture of isomers), in that order: more than 200 µM, more than 200 µM and 6.1 µM.
For the compound `CCN(CC)CCCn1c(=O)c(=Cc2ccc(O)cc2)s/c1=C1\C(=O)Nc2ccc(C)cc21` (mixture of isomers), the IC50 in the assay with HT-29 came out at 0.77 µM; in the assay with MDA-MB-231 it was 1.81 µM; in the assay with WI-38, 5.75 µM; in the assay with NCI-H460 it was 0.26 µM; in the assay on SMMC-7721 it was 5.09 µM.
Turning to `COc1ccc(C=c2s/c(=C3\C(=O)Nc4cc(F)ccc43)n(CCN(C)C)c2=O)c(OC)c1` (mixture of isomers), the IC50 in the assay on HT-29 was 0.868 µM; in the assay on MDA-MB-231, 4.83 µM; in the assay with WI-38, 3.01 µM; in the assay on NCI-H460, 20.5 µM; with SMMC-7721, 6.81 µM.
On to `CN(C)CCn1c(=O)c(=Cc2ccc(F)cc2F)s/c1=C1\C(=O)Nc2cc(F)ccc21` (mixture of isomers), for which the values for the IC50 in the assay with HT-29, in the assay with MDA-MB-231 and with NCI-H460 were 6.46 µM, 8.44 µM and 3.2 µM, respectively.
`CN(C)CCn1c(=O)c(=Cc2ccc(O)cc2)s/c1=C1\C(=O)Nc2cc(F)ccc21` (mixture of isomers): the figures for the IC50 in the assay on HT-29, in the assay with MDA-MB-231 and with NCI-H460 were 2.27 µM, 3.45 µM and 1.43 µM, respectively.
On the same counts, the results for `CN(C)CCN1C(=O)/C(=C/c2ccc(O)cc2)SC1=S` are 59.7 µM, 84.2 µM and 46.1 µM.
As for `CCN(CC)CCCn1c(=O)c(=Cc2ccccc2O)s/c1=C1\C(=O)Nc2ccc(Br)cc21` (mixture of isomers), the values for the IC50 in the assay with HT-29, with MDA-MB-231 and with NCI-H460 were 18.1 µM, 19.9 µM and 51.7 µM, respectively.
Take `CCN(CC)CCCn1c(=O)c(=Cc2ccc(F)c(F)c2)s/c1=C1\C(=O)Nc2ccc(F)cc21` (mixture of isomers): the 50% inhibitory concentration (IC50) in the assay on HT-29 was determined as 0.64 µM; in the assay with MDA-MB-231, 1.22 µM; in the assay with WI-38 it was 4.3 µM; with NCI-H460, 1.3 µM; with SMMC-7721 it was 3.07 µM.
For the compound `COc1ccc(C=c2s/c(=C3\C(=O)Nc4ccc(Cl)cc43)n(CCN(C)C)c2=O)c(OC)c1` (mixture of isomers), the 50% inhibitory concentration (IC50) was 1.53 µM in the assay with HT-29, 3.83 µM in the assay with MDA-MB-231 and 10.6 µM in the assay on NCI-H460.
For `CCN(CC)CCCn1c(=O)c(=Cc2cc(OC)c(OC)c(OC)c2)s/c1=C1\C(=O)Nc2ccccc21` (mixture of isomers), in that order: 1.97 µM, 2.39 µM and 1.67 µM.
Consider `COc1cc(C=c2s/c(=C3\C(=O)Nc4ccc(F)cc43)n(CCN(C)C)c2=O)cc(OC)c1OC` (mixture of isomers), for which the IC50 was found to be 2.53 µM in the assay on HT-29; 1.9 µM in the assay on MDA-MB-231; 8.1 µM with WI-38; 1.7 µM with NCI-H460; 6.06 µM with SMMC-7721.
Turning to `Cc1ccc2c(c1)/C(=c1/sc(=Cc3ccc(O)cc3)c(=O)n1CCN(C)C)C(=O)N2` (mixture of isomers), the IC50 is 2.29 µM with HT-29, 1.32 µM in the assay with MDA-MB-231 and 1.77 µM in the assay with NCI-H460.
Regarding `CN(C)CCn1c(=O)c(=Cc2ccc(O)cc2)s/c1=C1\C(=O)Nc2ccc(F)cc21` (mixture of isomers), the IC50 in the assay on HT-29 is 1.48 µM; in the assay with MDA-MB-231 it was 4.2 µM; in the assay with NCI-H460 it was 1.27 µM.
For `CN(C)CCn1c(=O)c(=Cc2ccc3c(c2)OCO3)s/c1=C1\C(=O)Nc2cc(F)ccc21`, in that order: 1.36 µM, 2.42 µM and 2.81 µM.
On the same counts, the results for `CN(C)CCn1c(=O)c(=Cc2ccc(O)cc2)s/c1=C1\C(=O)Nc2ccc(Cl)cc21` (mixture of isomers) are 2.46 µM, 3.25 µM and 2.03 µM.
For `CCN(CC)CCCn1c(=O)c(=Cc2ccc(F)cc2F)s/c1=C1\C(=O)Nc2cc(F)ccc21` (mixture of isomers), in that order: 1.52 µM, 2.1 µM and 2.33 µM.
On to `Cc1ccc2c(c1)/C(=c1/sc(=Cc3ccc(F)c(F)c3)c(=O)n1CCN(C)C)C(=O)N2` (mixture of isomers), for which the IC50 in the assay with HT-29 was 7.43 µM; in the assay with MDA-MB-231 it was more than 200 µM; in the assay on NCI-H460, 59.7 µM.
For the compound `CCN(CC)CCCn1c(=O)c(=Cc2ccccc2O)s/c1=C1\C(=O)Nc2ccccc21` (mixture of isomers), the IC50 in the assay on HT-29, with MDA-MB-231 and in the assay with NCI-H460 was more than 200 µM throughout.
For the compound `CCN(CC)CCCn1c(=O)c(=Cc2cc(OC)c(OC)c(OC)c2)s/c1=C1\C(=O)Nc2cc(F)ccc21` (mixture of isomers), the IC50 in the assay with HT-29 was more than 200 µM; in the assay on MDA-MB-231, more than 200 µM; in the assay with NCI-H460, 1.41 µM.
As to `CN(C)CCn1c(=O)c(=Cc2ccc(F)c(F)c2)s/c1=C1\C(=O)Nc2cc(F)ccc21` (mixture of isomers), the IC50 worked out at 12.1 µM in the assay on HT-29, 25 µM in the assay with MDA-MB-231 and 6.4 µM with NCI-H460.
For `CCN(CC)CCCn1c(=O)c(=Cc2ccc(F)cc2F)s/c1=C1\C(=O)Nc2ccccc21` (mixture of isomers), in that order: more than 200 µM, more than 200 µM and 5.47 µM.
As to `CCN(CC)CCCn1c(=O)c(=Cc2ccccc2O)s/c1=C1\C(=O)Nc2ccc(C)cc21` (mixture of isomers), the IC50 in the assay on HT-29 was 8.07 µM; in the assay on MDA-MB-231 it was 15.9 µM; in the assay on NCI-H460 it was 11.3 µM.
